Measured values taken from paper PMC6636858 (European journal of medicinal chemistry, 2019).
Where two headings read alike, the source gives them in different places. Blank lines part the entries; values can stand above or below the compound they belong to. Peptide text beside a SMILES is read from it. * marks the point of attachment. AMC = Cc1cc(=O)oc2cc(N*)ccc12; Cbz = O=C(OCc1ccccc1)*

Legend:
[1] = molecular target: T1, Cathepsin B (CatB, human liver) (Homo sapiens, UniProt P07858); assay: CatB inhibition constants / Km, fluorogenic substrate Z-Arg-Arg-AMC; assay type: biochemical
[2] = molecular target: T2, Cathepsin L (Cat L, human liver) (Homo sapiens, UniProt P07711); assay: CatL inhibition constants / Km, fluorogenic substrate Z-Phe-Arg-AMC; assay type: biochemical
human CatB = human CatB (Homo sapiens, UniProt P07858); assay: SDS-PAGE autoradiography of adduct formation with purified CatB; assay type: biochemical; conditions: E-64 10 μM or N1 20 μM
HT-29 cells = assay: SDS-PAGE autoradiography of intracellular adducts in cell lysate; assay type: cell-based, human; conditions: E-64 10 μM or N1 20 μM
In short: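 HT-29 cells (1 × 10^6/well) incubated 4 h at 37 °C with radioconjugate (20 μCi, 0.74 MBq, in 1 mL medium), ± E-64 (10 μM as added) or N1 (20 μM as added). Cells PBS-washed and given fresh medium. At chosen times, pooled from 3 wells, trypsinized and lysed in RIPA plus protease inhibitor (15 min on ice). Cleared lysate heated in SDS sample buffer (85 °C, 2 min) and run on 16% Tris-glycine gel (110 V, 90 min).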

human CatL = human CatL (Homo sapiens, UniProt P07711); assay: SDS-PAGE autoradiography of adduct formation with purified CatL; assay type: biochemical; conditions: E-64 10 μM or N1 20 μM
[3] = molecular target: T1, Cathepsin B (CatB, human liver); conditions: read-out: Michaelis-Menten constant (Km), reported value; cited from earlier work
[4] = molecular target: T2, Cathepsin L (Cat L, human liver); conditions: read-out: Michaelis-Menten constant (Km), literature value; CatL; cited from earlier work

T2 sequence (P07711 114-288 limits assumed): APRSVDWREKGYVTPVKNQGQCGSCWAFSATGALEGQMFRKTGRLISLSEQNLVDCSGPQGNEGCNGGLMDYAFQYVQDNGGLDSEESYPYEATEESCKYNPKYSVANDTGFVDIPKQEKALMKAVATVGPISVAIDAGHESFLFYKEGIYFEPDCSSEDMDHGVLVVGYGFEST
T2 sequence (P07711 292-333 limits assumed): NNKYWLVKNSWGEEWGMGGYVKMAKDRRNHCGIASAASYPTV
Chain of human CatL (P07711 114-288 limits assumed): as the sequence (P07711 114-288 limits assumed) above
Chain of human CatL (P07711 292-333 limits assumed): as the sequence (P07711 292-333 limits assumed) above

Compound: 3-(((S)-1-(((S)-1-((2-azidoethyl)amino)-5-guanidino-1-oxopentan-2-yl)amino)-4-methyl-1-oxopentan-2-yl)carbamoyl)oxirane-2-carboxylic acid [1a]
second order rate constant ki/Ki ([1]; CatB): 130000 ± 1900 M⁻¹ s⁻¹ | second order rate constant ki/Ki ([2]; CatL): 16000 ± 1300 M⁻¹ s⁻¹

inhibition of CatB ([1]; over the test concentration ranges): No inhibition
Compound: CC(C)C[C@H](NC(=O)CCC(=O)O)C(=O)N[C@@H](CCCNC(=N)N)C(=O)NCCN=[N+]=[N-] [1b, 4-(((S)-1-(((S)-1-((2-azidoethyl)amino)-5-guanidino-1-oxopentan-2-yl)amino)-4-methyl-1-oxopentan-2-yl)amino)-4-oxobutanoic acid]

effect of co-incubated agent on ^177Lu-NE1a adduct formation with CatB (human CatB): prevented adduct formation | effect of co-incubated agent on ^177Lu-NE1a adduct formation with CatL (human CatL): prevented adduct formation
Compound: CC(C)C[C@H](NC(=O)[C@H]1O[C@@H]1C(=O)O)C(=O)NCCCCN=C(N)N [E-64]
effect of co-incubated agent on ^177Lu-NE1a intracellular adduct formation (HT-29 cells): unaffected

Km ([1]; read-out: Michaelis-Menten constant (Km), CatB substrate): 189 ± 2 µM
Compound: Cc1cc(=O)oc2cc(NC(=O)[C@H](CCCN=C(N)N)NC(=O)[C@H](CCCN=C(N)N)NC(=O)OCc3ccccc3)ccc12 [Z-Arg-Arg-AMC] (Cbz-Arg-Arg-{AMC})
Km [3]: 390 ± 20 µM

Km ([2]; read-out: Michaelis-Menten constant (Km), CatL substrate): 36 ± 3 µM
Compound: Cc1cc(=O)oc2cc(NC(=O)C(CCCN=C(N)N)NC(=O)C(Cc3ccccc3)NC(=O)OCc3ccccc3)ccc12 (stereo not drawn) [Z-Phe-Arg-AMC] (Cbz-Phe-Arg-{AMC}; configuration not given here)
Km [4]: 21.5 ± 3.2 µM
